# Measurements of several laboratories.
# Lines come from different studies, so protocols differ.
# Target: Serine/threonine-protein kinase Nek3 (NEK3, Homo sapiens, UniProt P51956)
# Residues used in one study (P51956 1-506): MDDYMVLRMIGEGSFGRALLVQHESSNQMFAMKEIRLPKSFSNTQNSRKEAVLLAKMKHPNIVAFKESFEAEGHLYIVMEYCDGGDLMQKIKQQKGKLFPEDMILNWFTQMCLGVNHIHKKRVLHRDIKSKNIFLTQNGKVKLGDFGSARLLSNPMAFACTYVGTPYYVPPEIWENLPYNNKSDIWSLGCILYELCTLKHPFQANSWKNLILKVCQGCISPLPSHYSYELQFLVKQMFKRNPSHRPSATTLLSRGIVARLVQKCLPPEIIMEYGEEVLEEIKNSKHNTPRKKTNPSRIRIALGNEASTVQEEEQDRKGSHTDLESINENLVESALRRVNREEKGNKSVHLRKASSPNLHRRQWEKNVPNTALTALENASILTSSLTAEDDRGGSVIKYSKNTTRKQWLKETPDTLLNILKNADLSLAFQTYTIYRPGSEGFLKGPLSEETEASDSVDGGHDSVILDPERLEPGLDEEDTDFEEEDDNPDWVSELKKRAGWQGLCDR
Compound,assay,conditions,remaining binding [%]
FC(F)(F)Oc1cccc(-c2cnc3ccc(-c4ccncc4)nn23)c1,"cell-free assay, competition with immobilised ligand",5 µM,73
CN(C)c1nccc(-c2cnc3ncccn23)n1,binding,1 µM,100
N#CC1(c2ccccn2)CCN(Cc2cc(C(=O)N3CCCC3)c(=O)n3ccccc23)CC1,"cell-free assay, competition with immobilised ligand",1 µM,83
O=C(c1ccc(Nc2ncc(Cl)c(-c3ccc(Cl)s3)n2)cc1)N1CCC(N2CCCC2)CC1,"binding, competition with immobilised ligand",1 µM,0.45
C[C@@H]1CCN(c2nccc(-c3cnn4ncccc34)n2)C1,binding,1 µM,81
O=C(O)[C@@H]1[C@@H](Cn2nnc3ccccc3c2=O)CC[C@H]1C(=O)c1ccc(OCCC2CCOCC2)cc1,"cell-free assay, competition with immobilised ligand",1 µM,83
O=C(NCCCN1CCOCC1)c1ccc(Nc2ncc(Cl)c(-c3ccc(Cl)s3)n2)cc1,"binding, competition with immobilised ligand",1 µM,0.5
c1ccc(N2CCN(Cc3nc4ccccc4[nH]3)CC2)nc1,"binding, competition with immobilised ligand",1 µM,100
CNC(=O)[C@@H]1CC[C@@H](n2c(-c3ccc4cnccc4c3)nc3ccc(C(=O)NCc4cccc(C(N)=O)c4)cc32)C1,"binding, competition with immobilised ligand",1 µM,61
Nc1ncc2c(n1)-c1c([nH]c3ccc(C#CC4CC4)cc13)CCCC2,"binding, competition with immobilised ligand",1 µM,78
c1cnn2ncc(-c3ccnc(N4CCC45COC5)n3)c2c1,binding,1 µM,64
C[C@@H](c1ccc(-n2cnc3c(N)ncnc32)cc1)N1CCc2nn(C)c(Cc3ccccc3)c2C1=O,"binding, competition with immobilised ligand",0.1 µM,30
COc1cc(-c2cn(C3CCc4ccccc4N(CC(F)(F)F)C3=O)nn2)ccc1-n1ccc(C)n1 (stereo not drawn),"cell-free assay, competition with immobilised ligand",1 µM,100
COc1cnc(Nc2cccc(S(N)(=O)=O)c2)nc1N1CCN(c2ccccc2)CC1,"binding, competition with immobilised ligand",1 µM,74
CN(C(=O)c1ccccc1)c1cc(N(C)c2ccc3c(c2)CCc2ccc(C(=O)NCCN4CCOCC4)cc2C3=O)ccc1F,"cell-free assay, competition with immobilised ligand",1 µM,99
F[C@@H]1CCN(c2nccc(-c3cnn4ncccc34)n2)C1,binding,1 µM,90
O=C(c1ccc(Nc2nccc(-c3cc4ccccc4s3)n2)cc1)N1CCC(N2CCCC2)CC1,"binding, competition with immobilised ligand",1 µM,5.4
N[C@@H]1CCN(c2nccc(-c3cnn4ncccc34)n2)C1,binding,1 µM,95
O=C(NCc1ncc(C(F)(F)F)cc1Cl)c1ccc2c(c1)C1(CCS(=O)(=O)CC1)[C@H](C1CC1)N2S(=O)(=O)c1ccc(F)cc1,"cell-free assay, competition with immobilised ligand",1 µM,100
CN(CCCC(F)(F)F)c1nccc(-c2cnn3ncccc23)n1,binding,1 µM,100
O=C(NCC1CCOCC1)c1n[nH]cc1NC(=O)c1c(F)cccc1F,"binding, competition with immobilised ligand",1 µM,66
